Molecules are shown by their SMILES. In brackets after ≈: the same amount, converted by molar mass.

The nature of test [1]: Cytotoxicity against human CCL229 cells after 3 days by MTT assay. The format is functional, cell-based. To be noted: CCL229, 72 h. In a few lines: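 CCL-229 colon cancer cells grown in F12K medium (2 mM L-glutamine, 1500 mg/L sodium bicarbonate), seeded at 10,000 cells/well. Compounds added at final 5–500 µg/mL. Incubation 3 days at 37°C, humidified 5% CO2. Viability read by MTT. IC50 is the concentration giving 50% viability, taken from dose-response curves. Triplicate, mean ± SEM.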
A general note: Tetrazolium assays rely on reduction of a dye to a coloured formazan, in cell work by metabolically active cells.

The target in test [2] is Nuclear factor NF-kappa-B complex (Homo sapiens) (UniProt Q00653+P19838+Q04206). The experiment in a line: Inhibition of TNFalpha-induced nuclear factor-kappa-B (unknown origin) expressed in HEK293 cells pre-incubated for 16 hrs followed by TNFalpha stimulation for 6 hrs by luciferase reporter gene assay. The format is cell-based. In a few lines: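 NFκB reporter HEK293 cells seeded at 30,000/well in assay medium without hygromycin B and allowed to reattach overnight at 37°C, 5% CO2. Compound dilutions added for 16 h (DMSO in untreated and cell-free controls). Mouse TNFα 5 ng/mL then added for 6 h. Cells lysed with one-step luciferase reagent about 15 min at room temperature, luminescence read. Non-linear regression; triplicate, mean ± SEM.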
Chain of Nuclear factor NF-kappa-B complex (Homo sapiens) (P19838 whole entry, looked up): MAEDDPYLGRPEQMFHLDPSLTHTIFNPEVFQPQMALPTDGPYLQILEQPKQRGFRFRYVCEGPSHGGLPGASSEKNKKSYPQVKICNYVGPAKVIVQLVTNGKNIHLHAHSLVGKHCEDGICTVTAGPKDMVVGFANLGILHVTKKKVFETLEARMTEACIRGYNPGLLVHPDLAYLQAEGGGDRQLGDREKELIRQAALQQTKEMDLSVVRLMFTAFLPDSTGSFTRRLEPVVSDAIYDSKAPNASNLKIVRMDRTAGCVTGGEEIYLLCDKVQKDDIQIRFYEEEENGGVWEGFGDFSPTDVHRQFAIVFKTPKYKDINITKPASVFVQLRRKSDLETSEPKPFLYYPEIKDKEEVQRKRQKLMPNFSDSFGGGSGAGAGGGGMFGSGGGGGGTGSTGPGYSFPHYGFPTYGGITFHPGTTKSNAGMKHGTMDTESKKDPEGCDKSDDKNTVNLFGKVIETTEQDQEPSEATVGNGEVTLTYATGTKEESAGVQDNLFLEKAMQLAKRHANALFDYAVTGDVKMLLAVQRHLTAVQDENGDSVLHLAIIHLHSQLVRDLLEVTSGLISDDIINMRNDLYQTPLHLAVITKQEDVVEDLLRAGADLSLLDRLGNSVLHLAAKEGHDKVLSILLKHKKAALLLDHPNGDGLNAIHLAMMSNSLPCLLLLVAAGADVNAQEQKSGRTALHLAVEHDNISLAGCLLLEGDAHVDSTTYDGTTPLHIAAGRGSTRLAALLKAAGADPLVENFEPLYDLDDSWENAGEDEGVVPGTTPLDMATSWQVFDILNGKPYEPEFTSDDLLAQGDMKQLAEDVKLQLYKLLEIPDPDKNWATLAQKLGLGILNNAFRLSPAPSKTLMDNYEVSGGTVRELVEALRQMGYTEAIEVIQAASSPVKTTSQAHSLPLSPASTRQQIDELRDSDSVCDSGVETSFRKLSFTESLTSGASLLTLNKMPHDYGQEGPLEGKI
Chain of Nuclear factor NF-kappa-B complex (Homo sapiens) (Q00653 whole entry, looked up): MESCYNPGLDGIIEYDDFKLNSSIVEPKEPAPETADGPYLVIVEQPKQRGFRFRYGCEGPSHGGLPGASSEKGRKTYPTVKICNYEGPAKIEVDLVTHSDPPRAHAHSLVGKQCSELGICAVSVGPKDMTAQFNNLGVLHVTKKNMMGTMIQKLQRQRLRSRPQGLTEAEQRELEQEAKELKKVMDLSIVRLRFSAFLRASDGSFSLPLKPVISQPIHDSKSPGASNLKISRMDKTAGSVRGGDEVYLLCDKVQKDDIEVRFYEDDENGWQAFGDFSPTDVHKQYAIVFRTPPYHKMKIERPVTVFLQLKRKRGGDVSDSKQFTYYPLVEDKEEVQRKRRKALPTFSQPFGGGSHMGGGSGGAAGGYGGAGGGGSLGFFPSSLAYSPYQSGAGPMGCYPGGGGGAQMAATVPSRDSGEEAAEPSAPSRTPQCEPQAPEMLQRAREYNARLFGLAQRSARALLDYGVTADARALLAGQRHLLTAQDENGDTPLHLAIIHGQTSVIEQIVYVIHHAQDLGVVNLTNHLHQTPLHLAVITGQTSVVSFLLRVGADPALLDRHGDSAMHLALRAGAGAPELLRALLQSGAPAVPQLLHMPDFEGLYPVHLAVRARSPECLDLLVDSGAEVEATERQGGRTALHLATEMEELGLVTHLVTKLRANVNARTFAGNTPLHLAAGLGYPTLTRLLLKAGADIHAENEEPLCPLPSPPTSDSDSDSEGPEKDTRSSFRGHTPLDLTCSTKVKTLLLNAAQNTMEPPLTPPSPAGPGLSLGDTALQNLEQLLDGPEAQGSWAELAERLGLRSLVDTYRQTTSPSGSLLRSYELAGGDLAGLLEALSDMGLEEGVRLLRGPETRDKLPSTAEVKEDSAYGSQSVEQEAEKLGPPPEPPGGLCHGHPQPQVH
Chain of Nuclear factor NF-kappa-B complex (Homo sapiens) (Q04206 whole entry, looked up): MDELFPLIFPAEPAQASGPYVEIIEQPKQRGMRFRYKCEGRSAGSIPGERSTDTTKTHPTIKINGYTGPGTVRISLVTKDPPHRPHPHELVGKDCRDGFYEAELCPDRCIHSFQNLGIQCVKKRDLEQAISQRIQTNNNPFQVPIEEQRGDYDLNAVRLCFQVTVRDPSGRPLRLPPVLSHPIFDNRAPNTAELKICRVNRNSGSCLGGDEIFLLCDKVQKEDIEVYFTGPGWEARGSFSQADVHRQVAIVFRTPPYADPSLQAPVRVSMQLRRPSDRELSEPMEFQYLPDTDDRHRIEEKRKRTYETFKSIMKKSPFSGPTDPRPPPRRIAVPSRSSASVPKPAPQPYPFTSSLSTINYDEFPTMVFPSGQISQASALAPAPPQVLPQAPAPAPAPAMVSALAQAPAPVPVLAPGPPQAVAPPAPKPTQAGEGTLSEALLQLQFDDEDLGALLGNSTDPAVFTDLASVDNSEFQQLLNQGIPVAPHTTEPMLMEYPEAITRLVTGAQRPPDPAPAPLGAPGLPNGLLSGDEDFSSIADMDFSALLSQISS
For orientation: A reporter such as luciferase makes a cellular process visible.

Another test has as its system PBMC. The experiment in a line: Cytotoxicity against human PBMC after 3 days by MTT assay. It is filed as cell-based. To be noted: 72 h. In a few lines:
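PBMCs from healthy volunteers cultured in IL-2-supplemented medium, seeded at 4×10^5–5×10^4 cells/well. Compounds added at final 2–100 µg/mL. Incubation 3 days at 37°C, humidified 5% CO2, then MTT read-out. IC50 is the concentration giving 50% viability, from dose-response curves. Triplicate, mean ± SEM.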

Test [3] relates to COLO 205. The test is described as follows: Induction of apoptosis in human COLO205 cells at 7.4 ug/ml after 24 hrs by propidium iodide and annexin V staining method (reference value: 14.3%). The format is functional.
The test system of test [4] is COLO 205. The experiment in a line: Induction of mitochondrial membrane permeabilization in human COLO205 cells at 7.4 ug/ml by JC1 dye based staining method (reference value: 14%). The format is functional. In a few lines:
(§1)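 COLO-205 cells, 1×10^6 per sample, exposed under the same conditions and controls as the annexin assay (camptothecin, DMSO). Then labelled with JC-1 at 200 μg/ml and scored for % cells with permeabilized mitochondrial membranes. Triplicate.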

Test [5] has as its system COLO 205. The experiment in a line: Induction of apoptosis in human COLO205 cells assessed as caspase-3 activation at 7.4 ug/ml by FLICA staining based method. It is filed as functional. In a few lines: (§2)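 COLO-205 cells exposed under the annexin assay conditions (24 h; camptothecin and DMSO controls). Cells harvested and stained with fluorescent labelled inhibitors of caspases (FLICA) for active caspase 3/7, scored as % positive cells. Triplicate.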

The test system of test [6] is COLO 205. The experiment in a line: Induction of apoptosis in human COLO205 cells assessed as caspase-3 activation at 3.5 ug/ml by FLICA staining based method. The format is functional. In a few lines: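 COLO-205 cells treated as in the annexin assay (24 h exposure); cells harvested and stained with fluorescent labelled caspase inhibitors (FLICA) for active caspase 3/7; read as percent of cells with active caspase; triplicate runs.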

In test [7] the test system is COLO 205. The experiment in a line: Induction of mitochondrial membrane permeabilization in human COLO205 cells at 3.5 ug/ml by JC1 dye based staining method (reference value: 14%). The format is functional.
For test [8], the system named is COLO 205. The test is described as follows: Induction of apoptosis in human COLO205 cells at 3.5 ug/ml after 24 hrs by propidium iodide and annexin V staining method (reference value: 14.3%). The format is functional.
The subject of test [9] is COLO 205. The experiment in a line: Induction of apoptosis in human COLO205 cells at 46 ug/ml after 24 hrs by propidium iodide and annexin V staining method (reference value: 14.3%). It is filed as functional.
Test [10] concerns COLO 205. The experiment in a line: Induction of mitochondrial membrane permeabilization in human COLO205 cells at 46 ug/ml by JC1 dye based staining method (reference value: 14%). It is filed as functional. In a few lines:
as §1

Test [11] addresses T1, DNA topoisomerase 1 (Homo sapiens) (UniProt P11387).
T1 sequence (whole entry): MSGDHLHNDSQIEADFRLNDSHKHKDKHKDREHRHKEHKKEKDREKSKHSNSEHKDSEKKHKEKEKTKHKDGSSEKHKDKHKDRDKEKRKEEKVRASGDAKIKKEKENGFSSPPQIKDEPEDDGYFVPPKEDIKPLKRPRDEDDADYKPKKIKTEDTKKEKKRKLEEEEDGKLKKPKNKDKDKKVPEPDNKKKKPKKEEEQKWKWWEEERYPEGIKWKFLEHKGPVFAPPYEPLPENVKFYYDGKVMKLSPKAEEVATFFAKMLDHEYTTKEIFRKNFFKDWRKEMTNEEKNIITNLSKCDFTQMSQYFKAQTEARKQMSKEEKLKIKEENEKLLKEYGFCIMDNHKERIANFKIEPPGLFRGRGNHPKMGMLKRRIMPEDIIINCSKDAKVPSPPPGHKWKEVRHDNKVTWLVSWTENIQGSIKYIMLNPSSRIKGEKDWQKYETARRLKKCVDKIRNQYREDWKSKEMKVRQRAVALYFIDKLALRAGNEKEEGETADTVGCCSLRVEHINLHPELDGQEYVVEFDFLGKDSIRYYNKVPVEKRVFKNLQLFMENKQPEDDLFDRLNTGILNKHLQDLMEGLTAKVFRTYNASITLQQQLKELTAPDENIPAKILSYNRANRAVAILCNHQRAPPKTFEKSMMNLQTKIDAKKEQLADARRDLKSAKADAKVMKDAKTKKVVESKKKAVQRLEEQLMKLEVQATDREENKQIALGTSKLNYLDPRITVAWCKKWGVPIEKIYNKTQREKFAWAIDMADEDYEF
The test is described as follows: Inhibition of human DNA topoisomerase 1 using pHOT1 supercoiled DNA substrate incubated for 30 mins by ethidium bromide staining based gel electrophoresis method. In a few lines: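 Human DNA topoisomerase I kit with pHOT1 supercoiled DNA substrate. Compounds dissolved in 50% DMSO and tested at 10–1,500 μg/mL. Reactions run 30 min at 37°C, stopped with 10% SDS, then proteinase K 0.05 mg/mL for 15 min at 37°C. Products resolved on 1% agarose gel at 72V, stained with ethidium bromide 1 h, destained 30 min. Triplicate.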

The subject of test [12] is COLO 205. The experiment in a line: Induction of apoptosis in human COLO205 cells assessed as caspase-3 activation at 46 ug/ml by FLICA staining based method. It is filed as functional. In a few lines:
as §2

Consider `CCCCCCCCCCCCCCCC(=O)Oc1cccc(/C=C/C(=O)/C=C/c2cccc(OC(=O)CCCCCCCCCCCCCCC)c2)c1`, for which, in test [1], the IC50 (commonly the concentration that gives 50% inhibition) is 113 µg/mL (≈ 152 µM).

For `CCCCCCCCCCCCCCCC(=O)Oc1cc(/C=C2\CCC/C(=C\c3ccc(OC)c(OC(=O)CCCCCCCCCCCCCCC)c3)C2=O)ccc1OC`, the IC50 in [1] stood at 130 µg/mL (≈ 154 µM). This IC50 and that of the molecule before are within 1.5-fold of each other.

As to `COc1cc(/C=C/C(=O)CC(=O)/C=C/c2ccc(O)c(OC)c2)ccc1O` [CURCUMIN], the inhibition entry in test [2] was “Dose-dependent effect”. For the same molecule, the IC50 in the test with PBMC worked out at 12.3 µg/mL (≈ 33.4 µM); in test [1], 26.8 µg/mL (≈ 72.7 µM). Besides, the results for the Activity in the test with COLO 205 [3], with COLO 205 [4] and with COLO 205 [5] were 27.5%, 23% and 23.3%, respectively.

Molecule `CCCCCCCCCC(=O)Oc1cc(/C=C/C(=O)/C=C/c2ccc(OC)c(OC(=O)CCCCCCCCC)c2)ccc1OC` gave an IC50 in test [1] of 66 µg/mL (≈ 104 µM).

The molecule `CCCCCCCCCCCCCCCC(=O)Oc1cc(/C=C/C(=O)/C=C/c2ccc(OC)c(OC(=O)CCCCCCCCCCCCCCC)c2)ccc1OC` gave a half-maximal inhibitory concentration (IC50) in test [1] of 70.5 µg/mL (≈ 87.8 µM).

Consider `CCCCCCCCCCCCCCCC(=O)Oc1ccc(/C=C2\CCC/C(=C\c3ccc(OC(=O)CCCCCCCCCCCCCCC)c(OC)c3)C2=O)cc1OC`, for which, in test [1], the IC50 is 139 µg/mL (≈ 165 µM). This IC50 is about 2-fold higher than that of the molecule before.

For `CC[C@@]1(O)C(=O)OCc2c1cc1n(c2=O)Cc2cc3ccccc3nc2-1` [CAMPTOTHECIN], the Activity in the test with COLO 205 [6] turned out to be 30%; with COLO 205 [7] it was 48.5%; in the test on COLO 205 [8], 29%.

For `CCCCCCCCCC(=O)Oc1cccc(/C=C/C(=O)/C=C/c2cccc(OC(=O)CCCCCCCCC)c2)c1`, the inhibition entry in test [2] is “Dose-dependent effect”. Also, the Activity is recorded as 27.5% in the test with COLO 205 [9], 68% in the test with COLO 205 [10] and 19.5% with COLO 205 [12]. The figures for the IC50 (in the test with PBMC; in test [1]) were 35.9 µg/mL (≈ 62.5 µM) and 22.5 µg/mL (≈ 39.1 µM), respectively. The same molecule gave an MIC in [11] of 50 µg/mL (≈ 87 µM).

As for `CCCCCCCCCC(=O)Oc1ccc(/C=C/C(=O)/C=C/c2ccc(OC(=O)CCCCCCCCC)cc2)cc1`, the half-maximal inhibitory concentration (IC50) in test [1] was determined as 180 µg/mL (≈ 313 µM).

Take `CCCCCCCCCCCCCCCC(=O)Oc1ccc(/C=C/C(=O)/C=C/c2ccc(OC(=O)CCCCCCCCCCCCCCC)c(OC)c2)cc1OC`: the 50% inhibitory concentration (IC50) is 40.6 µg/mL (≈ 50.5 µM) with PBMC and 56.1 µg/mL (≈ 69.8 µM) in test [1]. The same molecule displayed an MIC in test [11] of 100 µg/mL (≈ 125 µM).

As to `CCCCCCCCCC(=O)Oc1ccc(/C=C/C(=O)/C=C/c2ccc(OC(=O)CCCCCCCCC)c(OC)c2)cc1OC`, the midpoint of inhibition in test [1], the IC50, lay at 143 µg/mL (≈ 225 µM).

In the case of `CCCCCCCCCCCCCCCC(=O)Oc1cccc(/C=C2\CCC/C(=C\c3cccc(OC(=O)CCCCCCCCCCCCCCC)c3)C2=O)c1`, the IC50 worked out at 36.3 µg/mL (≈ 46.3 µM) in the test on PBMC and 29.3 µg/mL (≈ 37.4 µM) in test [1]. This molecule also gave an MIC in test [11] of 250 µg/mL (≈ 319 µM).

For the origin of these results see ChEMBL document CHEMBL3400062, “Synthesis of novel C5-curcuminoid-fatty acid conjugates and mechanistic investigation of their anticancer activity” (Bioorg Med Chem Lett, 2015).
